SMILES strings stand for the structures. Activity calls are given as the source filed them. No cut-off for these calls is given here.

We go through 29 molecules from ChEMBL document CHEMBL1275345, “Pyrazolo[1',5':1,6]pyrimido[4,5-d]pyridazin-4(3H)-ones as selective human A(1) adenosine receptor ligands” (Bioorg Med Chem, 2010).

Type in all cases: cell-based
Assay [1] has as its target T1, Adenosine receptor A3 (Homo sapiens) (UniProt P0DMS8).
T1 sequence (whole entry): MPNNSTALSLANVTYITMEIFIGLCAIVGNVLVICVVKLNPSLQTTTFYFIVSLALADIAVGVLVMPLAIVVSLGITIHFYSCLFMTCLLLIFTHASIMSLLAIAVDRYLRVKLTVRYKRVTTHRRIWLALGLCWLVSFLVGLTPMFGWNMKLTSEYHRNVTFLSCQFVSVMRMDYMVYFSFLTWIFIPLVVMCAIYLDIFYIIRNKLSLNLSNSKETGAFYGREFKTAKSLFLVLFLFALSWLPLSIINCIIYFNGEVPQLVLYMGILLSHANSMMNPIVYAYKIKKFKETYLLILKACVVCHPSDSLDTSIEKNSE
In words: Displacement of [3H]NECA from human adenosine A3 receptor expressed in HeLa cells at 10 uM after 180 mins. The method in brief: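 HeLa cells expressing human A3 receptor, with displacement of [3H]NECA. Incubated at 25 °C for 180 min, then filtered and counted by beta scintillation. Ki (nM) or percentage inhibition at the single test concentration. Means of four assays, each in triplicate.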

The target of assay [2] is T2, Adenosine receptor A2a (Homo sapiens, UniProt P29274). In words: Displacement of [3H]ZM241385 from human adenosine A2a receptor expressed in HeLa cells at 10 uM after 30 mins. In outline:
(§1)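 [3H]ZM241385 specific binding in HeLa cells expressing human A2A receptor. Incubation at 25 °C for 30 min, followed by filtration and beta scintillation counting. Output is Ki (nM) or % inhibition at the single test concentration. Values are means of four separate assays, each performed in triplicate.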

For assay [3], the target named is T3, Adenosine receptor A2b (Homo sapiens) (UniProt P29275).
T3 sequence (whole entry): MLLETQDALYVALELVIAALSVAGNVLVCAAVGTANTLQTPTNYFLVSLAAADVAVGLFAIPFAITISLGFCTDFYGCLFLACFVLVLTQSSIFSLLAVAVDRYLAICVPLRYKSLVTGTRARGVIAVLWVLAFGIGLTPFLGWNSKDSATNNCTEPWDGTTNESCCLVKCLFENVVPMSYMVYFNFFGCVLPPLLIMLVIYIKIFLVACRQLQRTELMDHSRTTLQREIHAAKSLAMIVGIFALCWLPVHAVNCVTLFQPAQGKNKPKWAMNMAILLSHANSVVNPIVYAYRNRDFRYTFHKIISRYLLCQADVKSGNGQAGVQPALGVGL
In words: Displacement of [3H]DPCPX from human adenosine A2b receptor expressed in HEK293 cells at 10 uM after 30 mins. In outline:
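Human A2B receptor expressed in HEK-293 cells, with displacement of [3H]DPCPX. Incubated at 25 °C for 30 min, then filtered and counted by beta scintillation. Reported as Ki (nM) or percentage inhibition at the single test concentration. Means of four independent assays, each run in triplicate.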

The target of another assay is T4, Adenosine receptor A1 (Homo sapiens, UniProt P30542).
T4 sequence (P30542 whole entry): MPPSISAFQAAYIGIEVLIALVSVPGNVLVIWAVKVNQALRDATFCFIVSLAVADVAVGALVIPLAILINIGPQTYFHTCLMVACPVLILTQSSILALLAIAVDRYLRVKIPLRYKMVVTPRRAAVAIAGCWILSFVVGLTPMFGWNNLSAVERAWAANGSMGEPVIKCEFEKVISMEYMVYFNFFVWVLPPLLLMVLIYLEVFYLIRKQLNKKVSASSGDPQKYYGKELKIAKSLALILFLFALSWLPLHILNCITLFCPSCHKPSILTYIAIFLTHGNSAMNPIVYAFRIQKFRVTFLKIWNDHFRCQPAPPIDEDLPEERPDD
As to the kind of experiment: Displacement of [3H]DPCPX from human adenosine A1 receptor expressed in CHO-A1 cells after 60 mins. The method in brief: (§2)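 Competition binding on membranes from CHO cells expressing human A1 receptor, labelled with 2 nM [3H]DPCPX. Non-specific binding defined with (R)-PIA. Incubation at 25 °C for 60 min, then filtration and beta scintillation counting. Result given as Ki (nM) or % inhibition at the single test concentration. Means of four separate assays, each in triplicate.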

The target of assay [4] is T5, Adenosine receptor A1 (Homo sapiens) (UniProt P30542).
T5 sequence (whole entry): T4 sequence (P30542 whole entry)
As to the kind of experiment: Displacement of [3H]DPCPX from human adenosine A1 receptor expressed in CHO-A1 cells at 10 uM after 60 mins. In outline:
as §2
On the technique in general: In a radioligand displacement assay an active substance lowers the binding of a labelled ligand.

The target in assay [5] is T2, Adenosine receptor A2a. As to the kind of experiment: Displacement of [3H]ZM241385 from human adenosine A2a receptor expressed in HeLa cells after 30 mins. In outline:
as §1

T2 sequence (P29274 whole entry): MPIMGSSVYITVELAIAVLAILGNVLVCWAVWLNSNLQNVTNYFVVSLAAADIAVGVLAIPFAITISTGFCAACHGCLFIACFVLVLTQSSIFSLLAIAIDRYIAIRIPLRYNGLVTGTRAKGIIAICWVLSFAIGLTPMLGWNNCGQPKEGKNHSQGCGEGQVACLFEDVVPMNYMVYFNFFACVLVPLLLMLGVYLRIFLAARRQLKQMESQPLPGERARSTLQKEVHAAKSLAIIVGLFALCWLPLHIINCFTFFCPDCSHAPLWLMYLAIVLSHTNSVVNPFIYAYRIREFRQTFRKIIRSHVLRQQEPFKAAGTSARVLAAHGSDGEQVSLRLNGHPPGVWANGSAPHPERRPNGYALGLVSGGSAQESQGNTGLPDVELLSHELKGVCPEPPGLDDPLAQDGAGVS

As for `O=c1c2ncn3nc(-c4ccccc4)cc3c2c(-c2ccccc2)nn1Cc1ccccc1`, the inhibition result (in assay [1]; on Adenosine receptor A2a [2]; in assay [3]) was “inactive” throughout. In addition, the inhibition constant (Ki) (commonly a measure of affinity in units of concentration, obtained from inhibition or displacement) at Adenosine receptor A1 amounted to 1.43 µM.

With `Fc1ccc(-c2nnc(Cl)c3ncn4nc(-c5ccccc5)cc4c23)cc1`, the inhibition entry (in assay [1]; on Adenosine receptor A2a [2]; in assay [3]) was “inactive” each time. Further, the inhibition (commonly the percentage by which the read-out fell short of the control) in assay [4] was under 50%.

`O=c1c2ncn3nc(-c4ccccc4)cc3c2c(-c2cccc(F)c2)nn1Cc1ccccc1`: the inhibition result (in assay [1]; on Adenosine receptor A2a [2]; in assay [3]) was “inactive” throughout. The inhibition constant (Ki) at Adenosine receptor A1 was found to be 0.0927 µM.

As to `CCc1nc2c(=O)n(Cc3ccccc3)nc(-c3ccc(F)cc3)c2c2cc(-c3ccccc3)nn12`, the inhibition result (in assay [1]; at Adenosine receptor A2a [2]; in assay [3]) was “inactive” throughout. This molecule showed an inhibition in assay [4] of under 50%.

Turning to `CCc1nc2c(=O)n(Cc3ccccc3)nc(-c3cccc(F)c3)c2c2cc(-c3ccsc3)nn12`, the inhibition result (in assay [1]; at Adenosine receptor A2a [2]; in assay [3]) was “inactive” in each case. The molecule also returned an inhibition in assay [4] of under 50%.

`CCc1nc2c(=O)n(Cc3ccccc3)nc(-c3cccc(F)c3)c2c2cc(-c3ccccc3)nn12`: the inhibition result (in assay [1]; at Adenosine receptor A2a [2]; in assay [3]) was “inactive” in each case. In assay [4], this molecule registered an inhibition of under 50%.

Consider `CCc1nc2c(=O)n(C(C)c3ccccc3)nc(C)c2c2cc(-c3ccccc3)nn12` (stereo unspecified), for which the inhibition (in assay [1]; at Adenosine receptor A2a [2]; in assay [3]) was under 50% each time. This molecule had a Ki at Adenosine receptor A1 of 2.38 µM.

As to `Cc1nc2c(=S)n(Cc3ccccc3)nc(-c3ccncc3)c2c2cc(-c3ccccc3)nn12`, the inhibition entry in assay [1] and in assay [3] was “inactive” throughout. For the same molecule, the Ki at Adenosine receptor A2a [5] worked out at 0.572 µM; on Adenosine receptor A1, 0.267 µM.

Turning to `Cc1nc2c(=O)n(Cc3ccccc3)nc(-c3ccc(F)cc3)c2c2cc(-c3ccccc3)nn12`, the inhibition entry (in assay [1]; on Adenosine receptor A2a [2]; in assay [3]) was “inactive” in each case. Further, in assay [4], the inhibition is under 50%.

For `Cc1nn(Cc2ccccc2)c(=O)c2nc(C)n3nc(-c4ccccc4)cc3c12`, the inhibition (in assay [1]; at Adenosine receptor A2a [2]; in assay [3]) was under 50% throughout. Also, at Adenosine receptor A1, the affinity corresponds to a Ki of 3.25 µM.

As for `Cc1nc2c(=O)n(Cc3ccccc3)nc(-c3ccccc3)c2c2cc(-c3ccccc3)nn12`, the inhibition entry (in assay [1]; at Adenosine receptor A2a [2]; in assay [3]) was “inactive” throughout. On Adenosine receptor A1, affinity was put at a Ki of 1.59 µM.

Regarding `O=c1c2nc(C(F)(F)F)n3nc(-c4ccccc4)cc3c2c(-c2ccc(F)cc2)nn1Cc1ccccc1`, the inhibition result (in assay [1]; at Adenosine receptor A2a [2]; in assay [3]) was “inactive” in each case. In assay [4], this molecule came in with an inhibition of under 50%.

With `Cc1nc2c(=O)n(Cc3ccccc3)nc(-c3cccc(F)c3)c2c2cc(-c3ccsc3)nn12`, the inhibition entry (in assay [1]; on Adenosine receptor A2a [2]; in assay [3]) was “inactive” each time. Besides, in assay [4], the inhibition is under 50%.

As for `Cc1nc2c(SCc3ccccc3)nnc(-c3ccncc3)c2c2cc(-c3ccccc3)nn12`, the inhibition result in assay [1] and in assay [3] was “inactive” each time. The inhibition (at Adenosine receptor A2a [2]; in assay [4]) was under 50% in each case.

`CCc1nc2c(=O)n(Cc3ccccc3)nc(-c3ccncc3)c2c2cc(-c3ccccc3)nn12`: the inhibition entry in assay [1] and in assay [3] was “inactive” each time. Also, the inhibitory constant (Ki) on Adenosine receptor A2a [5] amounted to 2.49 µM; on Adenosine receptor A1 it was 0.0718 µM.

For `CCc1nc2c(=O)n(Cc3ccccc3)nc(-c3ccccc3)c2c2cc(-c3ccccc3)nn12`, the inhibition entry (in assay [1]; at Adenosine receptor A2a [2]; in assay [3]) was “inactive” in each case. The molecule also came in with an inhibition constant (Ki) on Adenosine receptor A1 of 2.44 µM.

Turning to `O=c1c2ncn3nc(-c4ccsc4)cc3c2c(-c2ccc(F)cc2)nn1Cc1ccccc1`, the inhibition entry (in assay [1]; on Adenosine receptor A2a [2]; in assay [3]) was “inactive” in each case. For the same molecule, the affinity on Adenosine receptor A1, expressed as Ki, was 0.123 µM.

Consider `Cc1nn(Cc2ccccc2)c(=O)c2nnn3nc(-c4ccccc4)cc3c12`, for which the inhibition (in assay [1]; on Adenosine receptor A2a [2]; in assay [4]; in assay [3]) was under 50% in each case.

As to `Cc1nc2c(=O)n(Cc3ccccc3)nc(Cl)c2c2cc(-c3ccccc3)nn12`, the inhibition in assay [1] and in assay [3] was under 50% each time. The Ki turned out to be 3.15 µM on Adenosine receptor A2a [5] and 1.62 µM at Adenosine receptor A1.

Take `Cc1nc2c(=O)n(Cc3ccccc3)nc(-c3cccc(F)c3)c2c2cc(-c3ccccc3)nn12`: the inhibition entry (in assay [1]; on Adenosine receptor A2a [2]; in assay [3]) was “inactive” each time. This molecule also had a Ki on Adenosine receptor A1 of 3.24 µM.

Turning to `CC(C)c1nc2c(=O)n(Cc3ccccc3)nc(-c3ccncc3)c2c2cc(-c3ccccc3)nn12`, the inhibition entry in assay [1] and in assay [3] was “inactive” each time. The inhibitory constant (Ki) at Adenosine receptor A2a [5] came out at 5.19 µM; on Adenosine receptor A1, 0.192 µM.

For the molecule `Cc1nn(C(C)c2ccccc2)c(=O)c2ncn3nc(-c4ccccc4)cc3c12` (stereo unspecified), the inhibition (in assay [1]; on Adenosine receptor A2a [2]; in assay [3]) was under 50% throughout. The molecule also had a Ki on Adenosine receptor A1 of 0.475 µM.

As for `CCCc1nc2c(=O)n(Cc3ccccc3)nc(-c3ccncc3)c2c2cc(-c3ccccc3)nn12`, the inhibition result in assay [1] and in assay [3] was “inactive” in each case. Moreover, the figures for the Ki on Adenosine receptor A2a [5] and on Adenosine receptor A1 were 0.772 µM and 0.0283 µM, respectively.

In the case of `Cc1nn(Cc2ccccc2)c(=O)c2ncn3nccc3c12`, the inhibition (in assay [1]; on Adenosine receptor A2a [2]; in assay [4]; in assay [3]) was under 50% in each case.

As for `CC(C)c1nc2c(=O)n(Cc3ccccc3)nc(-c3ccccc3)c2c2cc(-c3ccccc3)nn12`, the inhibition result (in assay [1]; at Adenosine receptor A2a [2]; in assay [3]) was “inactive” each time. In assay [4], this molecule gave an inhibition of under 50%.

With `O=c1c2ncn3nc(-c4ccsc4)cc3c2c(-c2cccc(F)c2)nn1Cc1ccccc1`, the inhibition entry (in assay [1]; at Adenosine receptor A2a [2]; in assay [3]) was “inactive” in each case. Further, at Adenosine receptor A1, the Ki stood at 0.189 µM.

Regarding `CCCc1nc2c(=O)n(Cc3ccccc3)nc(-c3ccccc3)c2c2cc(-c3ccccc3)nn12`, the inhibition result (in assay [1]; on Adenosine receptor A2a [2]; in assay [3]) was “inactive” throughout. This molecule registered a Ki on Adenosine receptor A1 of 0.563 µM.

Regarding `O=c1c2ncn3nc(-c4ccccc4)cc3c2c(-c2ccc(F)cc2)nn1Cc1ccccc1`, the inhibition entry (in assay [1]; at Adenosine receptor A2a [2]; in assay [3]) was “inactive” each time. The molecule further registered a Ki at Adenosine receptor A1 of 0.252 µM.

As to `Cc1nn(Cc2ccccc2)c(=O)c2nc(C)n3nccc3c12`, the inhibition (in assay [1]; at Adenosine receptor A2a [2]; in assay [4]; in assay [3]) was under 50% in each case.
